Reference: paper PMC4138289 (Nature chemical biology, 2014)
Each block holds one molecule with its values, some of them ahead of it.

Key:
[1] = cytotoxicity, Sulforhodamine B assay, EGFR-independent cell lines; type: cell-based; details: human (MDA-MB-435S, SW620), mouse (NIH3T3)
[2] = time course of compound concentrations in A431 cells; type: in vitro ADME, human; details: relative cellular concentrations
[3] = tested on: mouse spleen proteomes; test: in vivo proteome reactivity, gel-based ABPP of mouse spleen; details: mice, 10 or 20 mg/kg, i.p., 1 hr
Procedure, shortened: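 C57BL/6 mice dosed i.p. in saline/EtOH/DMSO/Cremophor EL 17:1:1:1 (10 μL g−1). Inhibitor (20 mg/kg) or vehicle for 1 hr, then probe (10 or 20 mg/kg) for 1 hr; isoflurane, cervical dislocation. Tissues were DPBS-washed and bead-homogenized, spun at 1,500 × g, then 100,000 × g for 45 min (membrane/cytosolic) and set to 2 mg/mL. Rhodamine-azide click, SDS-PAGE, in-gel fluorescence.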

[4] = tested on: proteomes of cancer cell lines; test: in situ proteomic reactivity by gel-based ABPP in cancer cells; type: cell-based, human; details: in situ treatment with 1 μM probe, cancer cells (SW620 and others)

- stability / accumulation of compound in cells [2]: more prolonged accumulation in cells
SMILES: CN(C)C/C=C/C(=O)Nc1cc2c(Nc3ccc(F)c(Cl)c3)ncnc2cc1O[C@H]1CCOC1 [afatinib, reference compound]
- IC50 at 72 h [1]: 700 to 2200 nM

SMILES: C#Cc1cccc(Oc2ccc(-c3nn([C@@H]4CCCN(C(=O)C=C)C4)c4ncnc(N)c34)cc2)c1 [Probe 4]
- in vivo proteomic reactivity [3]: higher proteomic reactivity than probe 6

SMILES: C#CCOc1cc2ncnc(Nc3ccc(F)c(Cl)c3)c2cc1NC(=O)CCCN(C)C [Probe 13]
- time-dependent proteomic reactivity [4]: Negligible time-dependent proteomic reactivity
